Measured values collected from several papers.
Protocols differ between the studies behind these lines.
EGFR: Epidermal growth factor receptor (EGFR, Homo sapiens, UniProt P00533)
EGFR L861Q: Epidermal growth factor receptor (EGFR, Homo sapiens, UniProt P00533, L861Q)
EGFR L858R/T790M: Epidermal growth factor receptor (EGFR, Homo sapiens, UniProt P00533, L858R/T790M)
EGFR L858R: Epidermal growth factor receptor (EGFR, Homo sapiens, UniProt P00533, L858R)

| Compound | target | observed | mode | method | concentration | endpoint | value |
| --- | --- | --- | --- | --- | --- | --- | --- |
| O=C(Nc1cnn(-c2csc(C(=O)NC3COC3)c2)c1)Nc1ccccc1Cl | EGFR | enzyme activity | inhibitor |  | 5 µM | remaining activity | 99.7% |
| Cc1cc(NC(=O)c2cccc3cc(-c4cccc5[nH]nc(N)c45)ccc23)ccc1F | EGFR | enzyme activity | inhibitor |  | 0.1 µM | activity vs control | 103% |
| CCOC(=O)c1cc2cc(-c3cc(C(=O)NCc4ccc(C(=O)O)cc4)nn3C)ccc2[nH]1 | Epidermal growth factor receptor (EGFR, Homo sapiens, UniProt P00533, del746-750) | cell-free assay |  | competition with immobilised ligand | 0.1 µM | remaining binding | 100% |
| Cc1ccc(C(=O)Nc2ccc(CN3CCN(C)CC3)c(C(F)(F)F)c2)cc1C#Cc1cnc2cccnn12 | EGFR L861Q | cell-free assay |  |  | 23.5 nM | remaining signal | 92% |
| C=CC(=O)Nc1cc(Nc2nc(N3CCc4sccc4C3)c3cccnc3n2)c(OC)cc1N1CCOCC1 | EGFR L858R/T790M | enzyme activity | inhibitor | ELISA | 0.1 µM | inhibition | 23.5% |
| COc1ccc2cc(OCC3(C(=O)O)CN(C(=O)c4ccc(F)cc4)C3)ccc2c1 | EGFR L858R | cell-free assay |  | competition with immobilised ligand | 1 µM | remaining binding | 100% |
| C=CC(=O)Nc1cc(Nc2nc(N3CCc4sccc4C3)c3cccnc3n2)c(OC)cc1N(C)CCN(C)C | EGFR L858R/T790M | enzyme activity | inhibitor | ELISA | 0.1 µM | inhibition | 19.2% |
| CN([C@@H]1CCc2c(CC(=O)O)c3ccccc3n2C1)S(=O)(=O)c1ccc(F)cc1 | EGFR L861Q | cell-free assay |  | competition with immobilised ligand | 1 µM | remaining binding | 100% |
| Cc1ccc(NC(=O)c2ccc(CN3CCN(C)CC3)cc2)cc1Nc1nc(-c2cccnc2)cs1 | EGFR | cell-free assay |  |  | 0.5 µM | remaining signal | 99.6% |
| C[C@H]1CCN(c2nccc(-c3cnn4ncccc34)n2)C1 | EGFR L858R/T790M | binding |  |  | 1 µM | remaining binding | 80% |
| CC/C(=N\NC(=O)NCc1cccc(O)c1)c1ccc(O)c(C)c1O | Epidermal growth factor receptor (EGFR, Homo sapiens, UniProt P00533, del746-750/T790M) | enzyme activity | inhibitor |  | 0.1 µM | inhibition | -0.8% |
| CN(c1nccc(-c2cnn3ncccc23)n1)C1CC1 | Epidermal growth factor receptor (EGFR, Homo sapiens, UniProt P00533, del752-759) | binding |  |  | 1 µM | remaining binding | 100% |
| O=C(NCc1ncc(C(F)(F)F)cc1Cl)c1ccc2c(c1)C1(CCS(=O)(=O)CC1)[C@H](C1CC1)N2S(=O)(=O)c1ccc(F)cc1 | Epidermal growth factor receptor (EGFR, Homo sapiens, UniProt P00533, A750P/del747-749) | cell-free assay |  | competition with immobilised ligand | 1 µM | remaining binding | 97% |
| N[C@H]1CCN(c2nccc(-c3cnn4ncccc34)n2)C1 | Epidermal growth factor receptor (EGFR, Homo sapiens, UniProt P00533, T790M) | binding |  |  | 1 µM | remaining binding | 79% |
| CC(=O)c1c(NS(C)(=O)=O)c2cc(-c3ccc(Cl)cc3)c(-c3ccc(Cl)cc3Cl)nc2n(C)c1=O | EGFR L861Q | cell-free assay |  | competition with immobilised ligand | 1 µM | remaining binding | 100% |
| Nc1ncnc2occ(-c3ccc(NC(=O)Nc4cc(C(F)(F)F)ccc4F)cc3)c12 | Epidermal growth factor receptor (EGFR, Homo sapiens, UniProt P00533, del747-750/T751S) | cell-free assay |  |  | 20 µM | remaining signal | 27% |
| Cc1ccc(NC(=O)c2ccc(C)c(C(F)(F)F)c2)cc1C#Cc1nn(C2CCC(O)CC2)c2ncnc(N)c12 (stereo not shown) | EGFR L858R | cell-free assay |  |  | 10 µM | remaining signal | 21% |
| NS(=O)(=O)c1cc(NC(=O)Cc2ccccc2)ccc1Oc1cccc(Cl)c1 | Epidermal growth factor receptor (EGFR, Homo sapiens, UniProt P00533, G719C) | cell-free assay |  | competition with immobilised ligand | 1 µM | remaining binding | 63% |
| COc1cc(-c2cc(-c3ccc(N4CCNCC4)cc3)cnc2N)cc(OC)c1OC | EGFR L858R | enzyme activity | inhibitor |  | 0.1 µM | inhibition | 26% |
